# According to ChEMBL document CHEMBL3822431, “Hydroxychalcone inhibitors of Streptococcus mutans glucosyl transferases and biofilms as potential anticaries agents” (Bioorg Med Chem Lett, 2016):
# Active and inactive are the calls of the source. No cut-off for these calls is given here.
# Legend:
# [1] = molecular target: T1, Glucosyltransferase-I (Streptococcus mutans serotype c (strain ATCC 700610 / UA159)) (UniProt P08987); assay: Inhibition of Wild-type Streptococcus mutans UA159 glucosyltransferase B at 50 uM by coomassie blue staining based SDS-PAGE method
# T1 sequence (whole entry): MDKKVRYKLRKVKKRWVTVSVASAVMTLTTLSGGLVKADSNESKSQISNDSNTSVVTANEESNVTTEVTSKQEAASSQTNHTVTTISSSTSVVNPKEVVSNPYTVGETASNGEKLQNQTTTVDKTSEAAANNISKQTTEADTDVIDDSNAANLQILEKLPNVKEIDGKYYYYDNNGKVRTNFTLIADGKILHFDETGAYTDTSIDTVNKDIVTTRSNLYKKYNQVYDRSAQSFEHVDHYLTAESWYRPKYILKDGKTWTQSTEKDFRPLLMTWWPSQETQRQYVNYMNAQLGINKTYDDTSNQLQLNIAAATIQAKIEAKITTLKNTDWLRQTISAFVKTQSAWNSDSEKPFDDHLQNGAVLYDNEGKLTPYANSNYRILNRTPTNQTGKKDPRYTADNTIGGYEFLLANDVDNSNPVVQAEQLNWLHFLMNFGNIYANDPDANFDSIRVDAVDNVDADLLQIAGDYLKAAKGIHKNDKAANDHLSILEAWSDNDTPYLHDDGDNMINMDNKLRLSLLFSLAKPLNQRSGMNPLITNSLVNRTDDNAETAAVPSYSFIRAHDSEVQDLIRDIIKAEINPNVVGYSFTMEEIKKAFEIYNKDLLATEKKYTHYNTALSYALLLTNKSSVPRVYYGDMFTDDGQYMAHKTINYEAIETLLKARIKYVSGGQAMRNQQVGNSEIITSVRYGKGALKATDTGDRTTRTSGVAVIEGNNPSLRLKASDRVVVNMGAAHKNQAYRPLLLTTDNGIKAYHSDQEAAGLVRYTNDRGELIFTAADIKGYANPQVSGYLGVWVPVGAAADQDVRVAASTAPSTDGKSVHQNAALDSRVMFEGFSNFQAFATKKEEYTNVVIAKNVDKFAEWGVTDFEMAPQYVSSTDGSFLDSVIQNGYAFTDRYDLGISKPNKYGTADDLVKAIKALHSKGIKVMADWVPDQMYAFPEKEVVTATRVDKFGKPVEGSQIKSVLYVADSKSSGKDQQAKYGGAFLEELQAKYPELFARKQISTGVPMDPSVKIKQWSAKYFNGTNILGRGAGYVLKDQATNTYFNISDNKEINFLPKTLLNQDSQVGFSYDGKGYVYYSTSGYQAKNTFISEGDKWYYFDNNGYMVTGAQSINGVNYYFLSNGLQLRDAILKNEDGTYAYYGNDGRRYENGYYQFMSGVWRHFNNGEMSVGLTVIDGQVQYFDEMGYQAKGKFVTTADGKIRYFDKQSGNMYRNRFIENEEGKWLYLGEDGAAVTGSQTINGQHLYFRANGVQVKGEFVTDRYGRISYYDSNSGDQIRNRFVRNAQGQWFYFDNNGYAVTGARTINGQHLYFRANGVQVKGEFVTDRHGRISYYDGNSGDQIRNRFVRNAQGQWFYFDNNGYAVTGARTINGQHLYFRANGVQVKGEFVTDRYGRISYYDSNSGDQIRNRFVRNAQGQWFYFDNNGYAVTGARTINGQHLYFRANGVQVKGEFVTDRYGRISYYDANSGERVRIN
# Summary of the method: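 Compound (50 µM) added to overnight S. mutans UA159 wild-type cultures; Gtfs collected and concentrated from supernatants, run on SDS-PAGE in duplicate; one gel Coomassie blue stained for protein levels.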
# Streptococcus mutans = assay: Inhibition of biofilm formation of Streptococcus mutans UA159 after 16 hrs by crystal violet staining based serial dilution method; format: functional, organism-based; conditions: Streptococcus mutans, UA159, 16 h
# Summary of the method: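 S. mutans UA159 co-incubated with compound at various concentrations; biofilm quantified by crystal violet protocol, read at OD562.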
Compound,inhibition [1],IC50 (Streptococcus mutans)
O=C(/C=C\c1ccc(O)cc1O)c1cccc(O)c1,Active,44 µM
O=C(/C=C/c1cc(O)c(O)cc1O)c1ccccc1O (stereo in doubt; 18c),Active,–
O=C(/C=C/c1ccc(O)cc1O)c1ccc(O)cc1,Active,162 µM
O=C(/C=C\c1ccc(O)cc1O)c1ccc(O)cc1,Active,77 µM
O=C(/C=C/c1ccc(O)cc1O)c1cccc(O)c1 (stereo in doubt; 9a),Active,–
